# Bioassay records: PubChem BioAssay, several laboratories
# Rows were chosen to be rich in hits. Some 2.2% of all compounds tested hit in one or more screens of this group.
# NRP1-CendR mod: modulators of CendR peptide binding to NRP-1, primary screen, biochemical, fluorescence polarization, uHTS | Neuropilin-1 (Homo sapiens), O14786 | FAM-RPARPAR peptide binding to NRP-1 | inhibition, % at 25 µM | actives 0.85% (n = 360,000) | AID 602438, 2012;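 active = inhibition or corrected inhibition above about 18%, plus a signal ratio from 0.5 to 1.5, limit read from the data, passing the limit was not always enough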
# ARFGAP1 inh: inhibitors of rat ARFGAP1 GAP activity, primary screen, biochemical, fluorescence polarization, GDP tracer. actives 0.26% (n = 360,000). AID 651572, 2012. ADP-ribosylation factor GTPase-activating protein 1 (Rattus norvegicus), Q62848. Arfgap1-stimulated ARF1 GTP hydrolysis, GDP FP detection. inhibition, % at 16.5 µM;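 active = inhibition above a per-plate limit, mean inhibition of low control wells plus 3 SD, cut at about 25% in these data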;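 note: 0% = DMSO wells with enzyme and 100% = wells lacking Arfgap1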
#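 Repeats: one replicate per compound; assay system: rat Arfgap1 catalytic domain, aa 1-136; times: enzyme reaction 120 min at 25 °C after 20 min preincubation; detection: FP of antibody-bound GDP Alexa 633 tracer, ex 620/em 688 nm; benchmarks: high control wells lacking Arfgap1, low control full reaction with DMSO; reagent: human ARF1(Δ1-17)-GTP substrate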
# Granule exo inh: LAMP-1 surface exposure blockers, TALL-104 cells – cell-based, flow cytometry, MLPCN library, primary screen; inhibition, % at 10 µM; AID 651702, 2012; actives 0.66% (n = 360,000); TALL-104 LAMP-1 surface exposure; cells stimulated with thapsigargin and PMA;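 active = inhibition above about 55%, limit read from the data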
# V-ATPase pH: regulators of yeast V-ATPase proton pumping, primary screen, pHLuorin cytosolic pH fluorescence; S. cerevisiae; response, % at 10 µM; actives 0.37% (n = 350,000); AID 504577, 2011; in the data active = response mostly above about 7.3%, no sharp cut-off; inactive = mostly below about 5.4%; note: actives read high
# ASAP1 GAP inh: inhibitors of human ASAP1 ArfGAP activity, primary screen, biochemical, fluorescence polarization | Arf-GAP with SH3 domain, ANK repeat and PH domain-containing protein 1 (Homo sapiens), … | ASAP1-stimulated ARF1 GTP hydrolysis, GDP FP detection | inhibition, % at 16.5 µM | actives 0.19% (n = 360,000) | AID 624377, 2012; in the data active = inhibition above about 25%;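 note: 0% = vehicle with enzyme and substrate and 100% = no enzyme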
# Exocytosis CP01: inhibitors of lytic granule exocytosis, confirmation, TALL-104 cells, flow cytometry, Cherry Pick01 | shares compounds with Granule exo inh | LAMP-1 externalization; stimulated with PMA plus thapsigargin | inhibition, % at 10 µM | actives 11% (n = 1,500); in the data active = inhibition above about 60%;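 note: 0% = stimulated vehicle wells and 100% = unstimulated wells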
# * hit, by the source's call; . = no result shown.
SMILES,NRP1-CendR mod,ARFGAP1 inh,Granule exo inh,V-ATPase pH,ASAP1 GAP inh,Exocytosis CP01
COc1c2c(cc3c1c(=O)c1ccccc1n3C)OCO2,.,2.1,.,.,-4.7,.
CC(=O)CCc1oc2ccc(C)cc2c1-c1ccc(C)o1,-8.7,-0.4,91.3*,4.8,-14.1,-10.7
C/C=C/c1ccc(OCCn2nnc3ccccc32)c(OC)c1,2.3,8.7,-0.3,1.4,-12.9,.
CCN1C[C@@H]2[C@@H]3C(=O)N(Cc4ccccc4)C(=O)[C@@H]3[C@](C)(C1=O)N2C(=O)c1ccc(Br)cc1,0.3,6.8,-5.3,0.6,-8.4,.
CC(=O)N1CCN(S(=O)(=O)c2cccc(C(=O)NNC(=O)Cn3nc(C)cc3C)c2)CC1,0.4,-2.9,-2.6,-3.3,-1.7,.
CCOC(=O)c1c(-c2ccc(C)o2)csc1NC(=O)COC(=O)c1cccs1,-14.4,0.5,97.1*,2.2,-9.4,-3.9
CC(Oc1ccc(Cl)cc1)C(=O)N1CCN(C(=O)c2ccco2)CC1 (centres undefined),4.6,-8.8,-13.6,0.9,-4.1,.
COc1ccc(N2C(=O)CC(N3CCN(c4ccc(Cl)cc4)CC3)C2=O)cc1 (centres undefined),8.2,2.9,-1.8,11.2,7.0,.
CCCCc1ccc(CC(=O)O)cc1,-2.9,-5.3,-2.3,-1.5,-19.6,.
Cc1ccc(OCC(=O)Nc2ccc(S(=O)(=O)N3CCOCC3)cc2)c(Br)c1,3.3,5.6,1.5,-0.6,2.6,.
OCc1ccccc1OCCCN1CCC(Cc2ccccc2)CC1,0.5,0.2,69.1*,-0.1,-8.9,-10.5
Cc1ccc(C(=O)Oc2oc(-c3ccccc3)nc2C=Nc2ccc(N(C)C)cc2)cc1,-3.4,-4.8,54.8,-0.1,-15.9,.
COc1ccc(N2CCN(C(=O)CSc3nc4[nH]ncc4c(=O)n3-c3ccc(Br)cc3)CC2)cc1,6.2,-1.9,-1.1,-3.2,-14.6,.
CCCCCc1c(-c2cccc(OC)c2)ncn1CCc1ccccc1OC,13.3,4.1,76.3*,.,-13.7,46.6
CCCCSCCCNC(=O)c1ccc(CS(=O)(=O)c2ccccc2OC)o1,-13.5,9.3,94.0*,-0.3,13.2,-13.4
Cc1cc(Br)cn2c(Cc3ccsc3)c(-c3ccco3)nc12,-81.5,-15.7,59.5*,.,1.5,-14.9
COc1ccc(C(=O)N(CCc2ccccc2)Cc2cccs2)c(OC)c1,3.7,1.9,63.6*,-7.0,4.2,-9.7
O=C(N/N=C/c1ccc2c(c1)OCO2)c1cc(-c2ccco2)nc2ccccc12,-24.4,-10.4,8.4,0.6,3.4,.
Cc1noc(C)c1S(=O)(=O)N(CC(=O)NC1CCC(C)CC1)c1ccc(C(C)C)cc1 (centres undefined),8.9,-12.2,72.4*,2.9,2.8,-4.1
CCc1cc2ccc(C)cc2nc1SCC(=O)NC1CCCC1,-9.5,-12.8,82.0*,-0.9,-3.9,-12.0
CCOC(=O)C1=C(C)N=C2SC(C)C(=O)N2C1c1cccc(F)c1 (centres undefined),7.4,-3.8,1.3,-1.4,-2.6,.
C#Cc1ccc([C@H]2C=C(C(=O)OCC=C)O[C@@H](OCC)[C@@H]2CCCO)cc1,14.1,-13.6,78.1*,4.2,-15.3,-14.2
COC(=O)C1=C(C)N(CC(C)C)C(=S)NC1c1cccc(Br)c1 (centres undefined),.,1.8,.,.,-3.7,.
Cn1c(=O)c2[nH]c(CCc3ccncc3)nc2n(C)c1=O,3.8,1.6,14.3,6.1,-4.7,.
Cc1onc(-c2ccccc2)c1C(=O)NN=Cc1cc(Cl)cc(Cl)c1O,.,2.1,.,.,2.4,.
SMILES,NRP1-CendR mod,ARFGAP1 inh,Granule exo inh,V-ATPase pH,ASAP1 GAP inh,Exocytosis CP01
Cc1noc(C)c1NC(=O)N(C)C[C@H]1Oc2ccc(NC(=O)Cc3ccccc3)cc2C(=O)N([C@H](C)CO)C[C@@H]1C,4.0,16.9,0.6,-1.9,1.1,.
COc1cc(NC(=O)c2ccccc2OCc2ccccc2)cc(OC)c1OC,-4.8,-7.6,84.1*,-0.9,23.6,-7.2
COC(=O)C1=C(C)N(Cc2ccc(C(F)(F)F)cc2)C(=NCC2CC2)NC1c1ccccc1C(F)(F)F (centres undefined),.,4.5,.,.,0.7,.
COCCn1c(SCCOc2ccccc2)nc2ccccc2c1=O,-8.9,5.7,67.0*,0.1,-5.0,14.1
CCC(C)(O)C(=O)N[C@H]1CCCN1C(=O)/C=C/c1ccccc1 (some centres undefined),-0.4,9.3,59.0*,2.3,15.5,-3.1
COc1ccc(-n2ccnc2CN2CCCC(CO)(Cc3cccc(OC)c3)C2)cc1 (centres undefined),-7.0,-5.1,59.8*,4.5,13.4,-13.1
CCCCOn1c(C)c(C(=O)OCC)c2c3nonc3ccc21,1.4,-6.1,86.9*,0.7,-13.9,36.3
Cc1ccc2nc(N3CCN(c4ccccc4)CC3)c(C=O)c(=O)n2c1,5.2,-7.7,-0.9,-2.8,-12.2,.
COc1ccc(-c2oc3ncnc(NCCCN4CCOCC4)c3c2-c2ccc(OC)cc2)cc1,-7.6,1.8,63.3*,0.6,-3.5,30.1
O=C(NCc1ccccn1)C1Nc2ccc(C(F)(F)F)cc2C2C=CCC12 (centres undefined),-6.3,4.6,64.1*,-4.3,11.4,-14.6
CN(C)S(=O)(=O)c1cccc(C(=O)Nc2cc(S(=O)(=O)N3CCOCC3)ccc2N2CCCC2)c1,4.7,-13.6,-7.7,-2.2,2.1,.
COC(=O)[C@]12C[C@H](CC(=O)N3CCC(c4ccccc4)CC3)C(=O)N(Cc3ccc4c(c3)OCO4)C1=C[C@H](C(C)(C)C)O[C@@H]2C,.,-1.7,.,.,3.2,.
CNC(=O)c1cccc(NC(=O)c2ccccc2OCc2ccccc2)c1,-10.2,-8.8,63.1*,-3.7,-0.4,-5.2
CC(C)n1nccc1N(Cc1ccc(Cl)cc1)S(=O)(=O)c1ccccc1,11.4,-4.8,97.3*,-0.6,-0.3,2.2
Clc1ccc(/C=C\c2nccc3c2[nH]c2ccccc23)cc1,-6.6,1.5,87.7*,-0.7,-3.7,3.8
O=C(/C=C/Sc1ccc(C(F)(F)F)cn1)c1ccccc1,7.0,-7.2,64.0*,-0.3,-2.9,-3.0
COc1cc(C(c2nnnn2C(C)(C)C)N2CCN(c3nc4ccccc4s3)CC2)ccc1O (centres undefined),-1.1,7.7,58.1*,1.5,5.8,37.0
COc1cc(C(C)=O)ccc1OCCCN1CCC(Cc2ccccc2)CC1,0.9,10.1,64.2*,-0.4,14.7,-9.9
COc1ccc2nc3cc(Cl)ccc3c(Nc3ccc(O)c(CN4CCN(C)CC4)c3)c2c1,9.0,6.7,66.1*,1.1,6.2,75.0*
Cc1ccc(-c2cc(C(=O)Nc3cccnc3)c3ccccc3n2)o1,-32.9,5.5,82.2*,-6.3,-7.8,-11.6
